Where “and” joins values, the source holds several entries; their conditions need not be identical. Equal values may be shown once.
Tests used:
[1] = system: human breast adenocarcinoma, MCF-7 cell line; assay: MTT cytotoxicity assay, MCF-7; format: cell-based; details: for SI (IC50 of Vero cell line/IC50 of MCF-7 cell line): Vero vs MCF-7; for IC50: read-out: IC50 breast cancer MCF-7, MTT, 24 h incubation, n = 3
Summary of the method: (§1)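 MTT viability assay. Vero cells were grown in MEM and MCF-7 cells in DMEM, both with 10% FBS and penicillin/streptomycin, at 37 °C and 5% CO2. Cells were exposed 24 h to test complex at 2, 4, 8, 16, 32 and 64 (DMSO stock). Viability was expressed relative to untreated control and IC50 computed. Values are mean ± SD of three independent experiments. SI = IC50 Vero / IC50 MCF-7.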

supercoiled pcDNA = assay: Photoinduced pcDNA cleavage; format: biochemical; details: 250 μM complex + 0.1 μM pcDNA
normal Vero cell line = assay: MTT cytotoxicity assay, Vero; format: cell-based; details: read-out: IC50 normal Vero, 24 h incubation, n = 3
Summary of the method: as §1

zebrafish embryos [2] = assay: Zebrafish embryo acute toxicology; format: in vivo, Danio rerio; details: for drop of survival rate when the concentration increased from 15 to 90 μM / morphological changes in zebrafish embryos / LC50: 96 hpf; for morphological changes in zebrafish embryos: even at 90 M (printed); for LC50: zebrafish embryos
CT-DNA = CT-DNA UV-vis absorption titration; format: binding, calf; details: Van't Hoff equation ΔG = −RT lnKb
Summary of the method: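 UV-vis titration of test complex (14 μM) with CT-DNA (0–90 μM) in 5 mM Tris–HCl/50 mM NaCl, pH 7.2. Complex came from a 5 mM DMSO stock diluted in buffer, and samples were equilibrated about 14 h at 37 °C. The binding constant came from absorbance changes, and ΔG from it.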

[3] = system: guanosine-5′-monophosphate, 5′-GMP; assay: Substitution kinetics of chlorides by guanosine-5′-monophosphate; format: physicochemical; details: Nu = 5′-GMP, 35 °C; for k2^1st × 10^1: first step; for k2^1st × 10^1 / k2^2nd × 10^2: pH 7.2; for k–1^2nd × 10^5: second step back reaction; for k2^2nd × 10^2: second step
Summary of the method: (§2)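 Chloride substitution was followed by UV-vis under pseudo-first-order conditions: complex 50 μM with the nucleophile in ≥20-fold excess, in 5 mM Tris–HCl/50 mM NaCl, pH 7.2. Complex stocks were 5 mM in 5% DMF. Runs spanned 25–55 °C at 10 °C intervals, and the Tu trace was taken at 524 nm. Rate constants came from kobs vs [nucleophile] plots, with activation parameters from temperature dependence.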

[4] = Substitution kinetics of chlorides by thiourea; format: physicochemical; details: Nu = Tu, 35 °C; for k2^1st × 10^1: first step; for k2^1st × 10^1 / k2^2nd × 10^2: pH 7.2; for k–1^2nd × 10^5: second step back reaction; for k2^2nd × 10^2: second step
Summary of the method: as §2

BSA = BSA (Bos taurus, UniProt P02769); assay: BSA fluorescence quenching titration; format: binding, bovine; details: for Ksv × 10^–5: BSA 1.08 μM; for Ksv × 10^–5 / Decrease in initial BSA fluorescence: λem = 348 nm; for kq × 10^–13: BSA quenching; for KF × 10^–5 / n (number of binding sites): BSA, Scatchard; for Decrease in initial BSA fluorescence: pH 7.2
BSA, sequence (P02769 25-607): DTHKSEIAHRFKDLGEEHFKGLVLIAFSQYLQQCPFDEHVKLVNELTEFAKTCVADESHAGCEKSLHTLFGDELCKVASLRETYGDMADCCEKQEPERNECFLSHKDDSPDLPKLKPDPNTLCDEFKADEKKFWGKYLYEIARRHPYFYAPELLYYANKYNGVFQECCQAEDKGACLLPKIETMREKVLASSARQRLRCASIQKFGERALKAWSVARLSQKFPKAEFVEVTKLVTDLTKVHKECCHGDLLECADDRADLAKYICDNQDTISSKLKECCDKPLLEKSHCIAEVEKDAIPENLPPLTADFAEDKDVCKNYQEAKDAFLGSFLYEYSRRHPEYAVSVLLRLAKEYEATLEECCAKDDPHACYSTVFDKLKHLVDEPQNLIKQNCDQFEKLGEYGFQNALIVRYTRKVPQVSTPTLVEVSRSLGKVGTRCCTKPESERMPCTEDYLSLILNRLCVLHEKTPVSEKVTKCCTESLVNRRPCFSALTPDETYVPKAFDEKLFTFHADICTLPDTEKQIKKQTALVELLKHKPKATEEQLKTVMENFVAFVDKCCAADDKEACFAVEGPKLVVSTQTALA
Summary of the method: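 Complex stocks were 5 mM in DMSO, diluted in buffer, and samples were incubated about 14 h at 37 °C before reading. Emission was read at 348 nm and checked for inner-filter effects by UV-vis. Data were fitted by Stern–Volmer and Scatchard analysis.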

EtBr + CT-DNA adduct = assay: Fluorescence EtBr exchange titration on CT-DNA; format: binding, calf; details: for n (number of binding sites) / KF × 10^–4 (Scatchard binding constant) / Kapp × 10^–6 (apparent binding constant) / Ksv × 10^–4 (Stern–Volmer quenching constant) / kq × 10^–12 (bimolecular quenching rate constant): EtBr exchange; for n (number of binding sites): Scatchard; for KF × 10^–4 (Scatchard binding constant) / Kapp × 10^–6 (apparent binding constant) / Ksv × 10^–4 (Stern–Volmer quenching constant) / kq × 10^–12 (bimolecular quenching rate constant) / Decrease in initial EtBr+CT-DNA fluorescence: pH 7.2; for Decrease in initial EtBr+CT-DNA fluorescence: λem = 596 nm, λex = 510 nm
Summary of the method: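 Competitive EtBr displacement used EtBr 20.0 μM and CT-DNA 20.0 μM with test complex added at 0–150 μM, in 5 mM Tris/50 mM NaCl, pH 7.2. Samples were equilibrated about 14 h at 37 °C. Emission was 596 nm (excitation 510 nm), with inner-filter check. Data were analysed as Stern–Volmer Io/I vs [Q] and Scatchard log[(Io–I)/I] vs log[Q].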

[5] = Substitution kinetics of chlorides by L-methionine; format: physicochemical; details: Nu = L-Met, 35 °C, pH 7.2; for k2^1st × 10^1: first step; for k1^2nd × 10^4: second step (ring closure)
Summary of the method: as §2

zebrafish embryos [6] = details: cited from earlier work

Row | Molecule | SI (IC50 of Vero cell line/IC50 of MCF-7 cell line) [1] | IC50 [1] [µM] | % of NC (pcDNA cleavage) (supercoiled pcDNA) [%] | IC50 (normal Vero cell line) [µM] | morphological changes in zebrafish embryos (zebrafish embryos [2]) | LC50 (zebrafish embryos [2]) [µM] | ΔG of binding with CT-DNA (CT-DNA) [kJ mol^–1] | k2^1st × 10^1 [3] [M^–1 s^–1] | k–1^2nd × 10^5 [3] [s^–1] | k2^2nd × 10^2 [3] [M^–1 s^–1] | k2^1st × 10^1 [4] [M^–1 s^–1] | k–1^2nd × 10^5 [4] [s^–1] | k2^2nd × 10^2 [4] [M^–1 s^–1] | experimental ΔG of binding with BSA (BSA) [kJ mol^–1] | Ksv × 10^–5 (BSA) [M^–1] | kq × 10^–13 (BSA) [M^–1 s^–1] | KF × 10^–5 (BSA) [M^–1] | n (number of binding sites) (BSA) | Decrease in initial BSA fluorescence (BSA) | n (number of binding sites) (EtBr + CT-DNA adduct) | other results
1 | [Cl-].[Cl-].[Pt+2].[Ru+2].c1ccc(-c2nccnc2-c2ccccn2)nc1.c1cnc2c(c1)ccc1cccnc12.c1cnc2c(c1)ccc1cccnc12 [C1, [(1,10-phenanthroline)2Ru(II)(μ-2,3-bis(2-pyridyl)pyrazine)Pt(II)dichloride]^2+] | 2.12 | 9.1 ± 1.5 | ~24 | 19.3 ± 2.1 | did not induce any significant morphological changes | 65.2 ± 1 | −30 ± 3 | 0.34 ± 0.09 | 0.20 ± 0.02 | 0.75 ± 0.04 | 1.45 ± 0.15 | 1.04 ± 0.04 | 2.73 ± 0.10 | −31.02 | 1.84 ± 0.08 | 1.84 ± 0.16 | 0.47 ± 0.06 | 0.84 ± 0.03 | up to 20% | 0.99 ± 0.04 | drop of survival rate when the concentration increased from 15 to 90 μM (zebrafish embryos [2]): 50%; KF × 10^–4 (Scatchard binding constant) (EtBr + CT-DNA adduct): 1.00 ± 0.05 M^–1; Kapp × 10^–6 (apparent binding constant) (EtBr + CT-DNA adduct): 3.33 ± 0.11 M^–1; Ksv × 10^–4 (Stern–Volmer quenching constant) (EtBr + CT-DNA adduct): 1.59 ± 0.07 M^–1; kq × 10^–12 (bimolecular quenching rate constant) (EtBr + CT-DNA adduct): 0.69 ± 0.19 M^–1 s^–1; Decrease in initial EtBr+CT-DNA fluorescence (EtBr + CT-DNA adduct): up to 19%; k2^1st × 10^1 [5]: 0.75 ± 0.11 M^–1 s^–1; k1^2nd × 10^4 [5]: 0.37 ± 0.08 ^a s^–1
2 | [Cl-].[Cl-].[Pt+2].[Ru+2].c1ccc(-c2nc3ccccc3nc2-c2ccccn2)nc1.c1cnc2c(c1)ccc1cccnc12.c1cnc2c(c1)ccc1cccnc12 [C2, [(1,10-phenanthroline)2Ru(II)(μ-2,3-bis(2-pyridyl)quinoxaline)Pt(II)dichloride]^2+] | 4.38 | 4 ± 1.1 | ~18 | 17.5 ± 1.9 | did not induce any significant morphological changes | 96.3 ± 1.4 | −35 ± 2 | 0.96 ± 0.13 | 0.84 ± 0.04 | 1.48 ± 0.08 | 4.26 ± 0.21 | 4.35 ± 0.09 | 8.65 ± 0.15 | −31.55 | 2.26 ± 0.15 | 2.26 ± 0.24 | 1.16 ± 0.10 | 1.00 ± 0.05 | ≤ 17% | 0.99 ± 0.05 | KF × 10^–4 (Scatchard binding constant) (EtBr + CT-DNA adduct): 1.98 ± 0.11 M^–1; Kapp × 10^–6 (apparent binding constant) (EtBr + CT-DNA adduct): 6.25 ± 0.17 M^–1; Ksv × 10^–4 (Stern–Volmer quenching constant) (EtBr + CT-DNA adduct): 2.83 ± 0.13 M^–1; kq × 10^–12 (bimolecular quenching rate constant) (EtBr + CT-DNA adduct): 1.23 ± 0.24 M^–1 s^–1; Decrease in initial EtBr+CT-DNA fluorescence (EtBr + CT-DNA adduct): ≤ 23%; k2^1st × 10^1 [5]: 1.75 ± 0.18 M^–1 s^–1; k1^2nd × 10^4 [5]: 1.02 ± 0.15 ^a s^–1
3 | [Cl-].[Cl-].[Pt+2].[Ru+2].c1ccc(-c2nc3cc4ccccc4cc3nc2-c2ccccn2)nc1.c1cnc2c(c1)ccc1cccnc12.c1cnc2c(c1)ccc1cccnc12 [C3, [(1,10-phenanthroline)2Ru(II)(μ-2,3-bis(2-pyridyl)benzo[g]quinoxaline)Pt(II)dichloride]^2+] | 5.55 and 5.23 | 3.1 ± 0.8 | 17 | 16.2 ± 1.7 | did not induce any significant morphological changes | 149 | −36 ± 3 | 1.39 ± 0.15 | 2.22 ± 0.04 | 2.20 ± 0.10 | 7.57 ± 0.29 | 10.99 ± 0.13 | 14.53 ± 0.22 | −31.97 | 2.65 ± 0.22 | 2.65 ± 0.33 | 6.64 ± 0.17 | 1.01 ± 0.07 | ≤ 10% | 1.00 ± 0.07 | % of survival rate (zebrafish embryos [2]; 15 μM, 96 h): 86.7%; embryos abnormal, difficulty growing into juvenile zebrafish (zebrafish embryos [2]; 45 μM or higher concentration): about 25%; % of survival rate (zebrafish embryos [2]; 90 μM, 96 h): 56.7%; drop of survival rate when the concentration increased from 15 to 90 μM (zebrafish embryos [2]): 30%; KF × 10^–4 (Scatchard binding constant) (EtBr + CT-DNA adduct): 3.96 ± 0.17 M^–1; Kapp × 10^–6 (apparent binding constant) (EtBr + CT-DNA adduct): 8.00 ± 0.23 M^–1; Ksv × 10^–4 (Stern–Volmer quenching constant) (EtBr + CT-DNA adduct): 3.92 ± 0.19 M^–1; kq × 10^–12 (bimolecular quenching rate constant) (EtBr + CT-DNA adduct): 1.70 ± 0.31 M^–1 s^–1; Decrease in initial EtBr+CT-DNA fluorescence (EtBr + CT-DNA adduct): ≤ 37%; k2^1st × 10^1 [5]: 3.10 ± 0.26 M^–1 s^–1; k1^2nd × 10^4 [5]: 2.08 ± 0.33 ^a s^–1
4 | cis-[Pt(NH3)2Cl2] [cisplatin, reference compound] | 4.02 | – | – | – | did not induce any significant morphological changes | 181 | – | – | – | – | – | – | – | – | – | – | – | – | – | – | % of survival rate (zebrafish embryos [2]; 15 μM, 96 h): over 90%; % of hatching rate (zebrafish embryos [2]; 90 μM, 96 h): about 6.7%; % of survival rate (zebrafish embryos [2]; 90 μM, 96 h): 60%; lethality in zebrafish (zebrafish embryos [6]; 400 μM): lethal outcome; toxicity in developing zebrafish embryos (zebrafish embryos [6]; under 15 μM, delayed hatching up to 120 hpf): nontoxic

Source: article PMC9352169 (ACS Omega, 2022)
